Test results reported in paper PMC10329767 (Biochemistry, 2023).
Where “and” joins values, the source holds several entries; their conditions need not be identical. Equal entries are not always repeated.

Key:
[1] = target: 3,5-F2Y158 InhA; type: biochemical, Mycobacterium tuberculosis; settings: read-out: Kiapp; PT166, rapid reversible, global fit to equations 6 and 7
[2] = system: 2,3,5-F3Y158 InhA; type: biochemical, Mycobacterium tuberculosis
[3] = target: T1, wild-type InhA (Mycobacterium tuberculosis, UniProt P9WGR1); settings: read-out: Kiapp; PT166, rapid reversible, global fit to equations 6 and 7
[4] = target: 3-FY158 InhA; settings: read-out: Kiapp; PT166, rapid reversible, global fit to equations 6 and 7
[5] = system: 2,3,5-F3Y158 InhA; type: biochemical, Mycobacterium tuberculosis; settings: 2,3,5-F3Y158 InhA vs wild-type
[6] = system: Y158F mutant; settings: cited from earlier work
[7] = 19F NMR pH titration of the free amino acid in solution; type: physicochemical; settings: 19F NMR chemical shift vs pD
Summary of the method: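 Free fluorinated Tyr amino acid (5 mg) dissolved in 30 mM deuterated PIPES buffer; pD adjusted with DCl or NaOD across pD 3.6–12.5. 19F spectra recorded on a 400 MHz spectrometer. The 19F chemical shift was plotted against pD and fitted to obtain pKa values.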

[8] = target: T1, wild-type InhA; test: Direct binding fluorescence titration of NADH
[9] = target: 3-FY158 InhA; test: Direct binding fluorescence titration of NADH; set-up: species or system Mycobacterium tuberculosis; settings: 25 °C, pH 6.8
[10] = target: 3,5-F2Y158 InhA; set-up: species or system Mycobacterium tuberculosis; settings: NADH binding, 25 °C, pH 6.8
[11] = target: 2,3,5-F3Y158 InhA; set-up: species or system Mycobacterium tuberculosis; settings: NADH binding, 25 °C, pH 6.8

## CCCCCCc1cc(=O)c(Oc2ccccc2C)cn1C [PT166]
[1]
  Ki: 0.048 ± 0.001 µM
[2]; PT166, 2,3,5-F3Y158 InhA vs wild-type
  fold change (decrease in affinity) in Kiapp compared to wild-type: ~ 7 fold and 7 fold
[2]; read-out: Kiapp, PT166, rapid reversible, global fit to equations 6 and 7
  Ki: 0.213 ± 0.002 µM
[3]
  Ki: 0.031 ± 0.001 µM
[4]
  Ki: 0.033 ± 0.001 µM

## CCCCCCCCC/C=C/C(=O)SCCNC(=O)CCNC(=O)[C@H](O)C(C)(C)COP(=O)(O)OP(=O)(O)OC[C@H]1O[C@@H](n2cnc3c(N)ncnc32)[C@H](O)[C@@H]1OP(=O)(O)O [DDCOA, trans-2-dodecenoyl-CoA]
[5]
  fold higher KMapp for dd-CoA than wild-type InhA: ~ 5 fold

## Oc1cc(Cl)ccc1Oc1ccc(Cl)cc1Cl [triclosan]
[6]
  fold lower affinity for Y158F mutant compared to wild-type InhA: ~ 100 fold

## N[C@@H](Cc1cc(F)c(O)c(F)c1F)C(=O)O [2,3,5-F3Y, 2,3,5-trifluoroTyr]
[7]
  pKa of the hydroxyl group: 6.5

## NC(=O)C1=CN([C@@H]2O[C@H](COP(=O)(O)OP(=O)(O)OC[C@H]3O[C@@H](n4cnc5c(N)ncnc54)[C@H](O)[C@@H]3O)[C@@H](O)[C@H]2O)C=CC1 [NADH]
[8]; 25 °C, pH 6.8, C-terminal His-tag InhA
  Kd: 8.2 ± 0.3 µM
[8]; fit to Equation 1
  N (Hill coefficient): 3.1 ± 0.3
[9]
  Kd: 7.1 ± 0.6 µM
[10]
  Kd: 8.1 ± 0.5 µM
[11]
  Kd: 8.7 ± 0.2 µM
